ChEMBL document CHEMBL2176974, “A bactericidal guanidinomethyl biaryl that alters the dynamics of bacterial FtsZ polymerization” (J Med Chem, 2012)
Where a chain is given by its changes, count along the chain named. ≈ marks a conversion by molar mass, not a printed value. Calls of active or inactive are those of the source. No cut-off for these calls is given here.

Assays:
[1] = molecular target: Tubulin beta chain (Sus scrofa) (UniProt P02554); assay: Effect on MAP-rich pig beta-tubulin polymerization at 40 ug/mL by microtiter plate-based light scattering assay
How it was run: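 MAP-rich porcine tubulin (70% β-tubulin, 30% MAPs) at 2 mg/mL with 1 mM GTP. Buffer was 80 mM PIPES·NaOH pH 7.0, 2 mM MgCl₂, 1 mM EGTA. Light scattering was followed as A340 continuously at 37 °C for 60 min, against a DMSO vehicle.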

Staphylococcus aureus [2] = assay: Antimicrobial effect against methicillin-sensitive Staphylococcus aureus 8325-4 assessed as changes in MIC measured after 12 incubation cycles by stepwise broth microdilution method relative to initial compound MIC; format: functional, organism-based
How it was run: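 Stepwise resistance selection. S. aureus 8325-4 at 10⁵ CFU/mL was inoculated into 2-fold increasing compound concentrations and incubated 24 h at 37 °C. Aliquots from the well with the highest concentration still showing growth (2-fold below MIC) seeded a new serial 2-fold dilution plate. This was repeated for multiple cycles, with MIC determined each cycle.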

Staphylococcus aureus [3] = assay: Antimicrobial activity against methicillin-resistant Staphylococcus aureus Mu3 incubated for 24 hrs by broth microdilution method; format: functional; conditions: Mu3, 24 h
[4] = tested on: T1, Cell division protein FtsZ (Staphylococcus aureus), P0A031 [I228R]; assay: Binding affinity to Staphylococcus aureus FtsZ I228R mutant self-polymerization at 10 ug/mL by microtiter plate-based light scattering assay
T1 sequence (whole entry): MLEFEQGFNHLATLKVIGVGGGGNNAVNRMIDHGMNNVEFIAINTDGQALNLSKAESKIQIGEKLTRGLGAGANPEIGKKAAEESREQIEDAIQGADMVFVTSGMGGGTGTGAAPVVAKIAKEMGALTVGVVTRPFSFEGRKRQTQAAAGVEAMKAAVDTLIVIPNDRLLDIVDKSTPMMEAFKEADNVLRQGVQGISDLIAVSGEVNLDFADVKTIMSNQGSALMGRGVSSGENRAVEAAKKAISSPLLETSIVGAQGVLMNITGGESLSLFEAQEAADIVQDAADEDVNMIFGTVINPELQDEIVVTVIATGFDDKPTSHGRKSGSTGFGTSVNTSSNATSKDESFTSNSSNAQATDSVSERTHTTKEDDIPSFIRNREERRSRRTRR

Enterococcus faecalis = assay: Binding affinity to Enterococcus faecalis FtsZ at 40 um by fluorescence anisotropy BoGTPgammaS competition assay
How it was run: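 Competition with fluorescent BoGTPγS. BoGTPγS (1 μM final) was mixed with 5 μM FtsZ and compound or unlabeled GTP at 0–40 μM. Buffer was 50 mM Tris·HCl pH 7.4, 50 mM KCl, 2 mM magnesium acetate. After 5 min at 25 °C, anisotropy was read at excitation 488 nm and emission 510 nm, in triplicate and averaged.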

[5] = molecular target: T2, Cell division protein FtsZ (Staphylococcus aureus) (UniProt P0A031); assay: Binding affinity to Staphylococcus aureus FtsZ expressed in Escherichia coli BL21 (DE3) at 40 uM by fluorescence anisotropy BoGTPgammaS competition assay
T2 sequence (whole entry): T1 sequence (whole entry) with R228I
How it was run: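 Competition: 1 μM BODIPY-GTPγS with 0 or 5 μM SaFtsZ and compound at 0–40 μM in 50 mM Tris·HCl pH 7.4, 50 mM KCl, 2 mM magnesium acetate. After 5 min at 25 °C, anisotropy read at excitation 488 / emission 510 nm, 4 nm bandwidths, triplicate. Unlabeled GTP used as the positive control.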

[6] = molecular target: T3, Cell division protein FtsZ (Escherichia coli K-12) (UniProt P0A9A6); assay: Stimulation of Escherichia coli FtsZ assembly at 20 ug/mL by transmission electron microscopy
T3 sequence (whole entry): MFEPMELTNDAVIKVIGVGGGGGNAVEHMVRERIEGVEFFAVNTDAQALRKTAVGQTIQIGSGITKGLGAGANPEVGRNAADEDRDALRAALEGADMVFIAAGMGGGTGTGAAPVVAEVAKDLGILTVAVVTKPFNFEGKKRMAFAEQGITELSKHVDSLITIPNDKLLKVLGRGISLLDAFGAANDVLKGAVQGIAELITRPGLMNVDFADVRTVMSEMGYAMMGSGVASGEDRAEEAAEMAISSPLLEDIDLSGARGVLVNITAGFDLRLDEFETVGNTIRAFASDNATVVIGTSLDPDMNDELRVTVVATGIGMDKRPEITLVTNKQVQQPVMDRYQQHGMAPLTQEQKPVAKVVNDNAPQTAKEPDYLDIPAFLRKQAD
How it was run: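 EcFtsZ was polymerized with 20 μg/mL compound (10 μM protein, 1 mM GTP, 10 mM CaCl₂, Tris/KCl/Mg acetate buffer pH 7.4). The reaction was diluted 1:10 in polymerization buffer at room temperature and applied to glow-discharged Formvar/carbon copper grids. Grids were negatively stained 1 min with 1% phosphotungstic acid and imaged by TEM at 80 kV.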

[7] = molecular target: T2, Cell division protein FtsZ (Staphylococcus aureus); assay: Stimulation of Staphylococcus aureus FtsZ assembly and bundling at 20 ug/mL by transmission electron microscopy
How it was run: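 SaFtsZ polymerized with 20 μg/mL compound under light-scattering assay conditions (10 μM protein, 1 mM GTP, 1 mM CaCl2, pH 7.4). Reaction diluted 1:10 in polymerization buffer, applied to glow-discharged Formvar/carbon grids, negatively stained with 1% phosphotungstic acid for 1 min, and imaged by TEM at 80 kV.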

Staphylococcus aureus [8] = assay: Bactericidal activity against methicillin-sensitive Staphylococcus aureus 8325-4 at 8 times MIC measured 2 hrs post dose for 24 hrs assessed as log reduction in bacterial CFU by time kill study; format: functional
How it was run: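 Exponentially growing S. aureus 8325-4 was diluted in CAMH broth to 10⁵–10⁶ CFU/mL. […] Samples taken at 2, 4 and 6 h were pelleted or diluted, then plated on TSA. Colonies were counted after 24 h at 37 °C. Points are the mean of two independent measurements.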

[9] = molecular target: T2, Cell division protein FtsZ (Staphylococcus aureus); assay: Stimulation of Staphylococcus aureus FtsZ self-polymerization by microtiter plate-based light scattering assay

Sequence of Tubulin beta chain (Sus scrofa) (P02554 whole entry): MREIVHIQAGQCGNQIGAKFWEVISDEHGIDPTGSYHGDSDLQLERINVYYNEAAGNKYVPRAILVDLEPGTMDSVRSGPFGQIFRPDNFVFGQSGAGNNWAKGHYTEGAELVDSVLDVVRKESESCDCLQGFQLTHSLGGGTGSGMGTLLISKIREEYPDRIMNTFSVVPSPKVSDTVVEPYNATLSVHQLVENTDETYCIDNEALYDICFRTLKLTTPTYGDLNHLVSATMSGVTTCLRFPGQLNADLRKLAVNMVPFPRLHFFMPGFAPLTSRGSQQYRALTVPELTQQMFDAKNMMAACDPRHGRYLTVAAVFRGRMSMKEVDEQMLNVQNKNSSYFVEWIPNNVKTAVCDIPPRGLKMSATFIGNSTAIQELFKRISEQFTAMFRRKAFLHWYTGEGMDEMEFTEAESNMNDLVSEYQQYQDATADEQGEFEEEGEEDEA

CC(C)(C)c1ccc(-c2cccc(CNC(=N)N)c2)cc1
Activity [1]: inactive
Activity (Staphylococcus aureus [2]): Active
MIC (Staphylococcus aureus [3]): 1 µg/mL (≈ 3.55 µM)
Activity [4]: Active
Activity (Enterococcus faecalis): inactive
Activity [5]: inactive
Activity [6]: Active
Activity [7]: Active
FC (Staphylococcus aureus [8]): 3
Activity [9]: Dose-dependent effect
